Consider one compound from ChEMBL document CHEMBL4014325.

Active and inactive are the calls of the source. The calls are words filed in the database; no cut-off is given here.

Data set [1] is described as follows: Stability of compound in aqueous solution at 100 uM after 2 days by ESI-LCMS analysis. The data set is classed as physicochemical. Conditions: read-out: Stability. The method, boiled down:
(§1)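 Duplicate samples of 100 μM compound in H₂O (20% DMSO) with 100 μM 5-chloro-3-phenyl-2,1-benzisoxazole as internal standard. Kept at 25 °C for 3 days and analysed daily by ESI-LCMS for the parent compound and the oxalamic acid degradation product.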

The target of data set [2] is T1, Anoctamin-1 (Mus musculus) (UniProt Q8BHY3).
T1 sequence (whole entry): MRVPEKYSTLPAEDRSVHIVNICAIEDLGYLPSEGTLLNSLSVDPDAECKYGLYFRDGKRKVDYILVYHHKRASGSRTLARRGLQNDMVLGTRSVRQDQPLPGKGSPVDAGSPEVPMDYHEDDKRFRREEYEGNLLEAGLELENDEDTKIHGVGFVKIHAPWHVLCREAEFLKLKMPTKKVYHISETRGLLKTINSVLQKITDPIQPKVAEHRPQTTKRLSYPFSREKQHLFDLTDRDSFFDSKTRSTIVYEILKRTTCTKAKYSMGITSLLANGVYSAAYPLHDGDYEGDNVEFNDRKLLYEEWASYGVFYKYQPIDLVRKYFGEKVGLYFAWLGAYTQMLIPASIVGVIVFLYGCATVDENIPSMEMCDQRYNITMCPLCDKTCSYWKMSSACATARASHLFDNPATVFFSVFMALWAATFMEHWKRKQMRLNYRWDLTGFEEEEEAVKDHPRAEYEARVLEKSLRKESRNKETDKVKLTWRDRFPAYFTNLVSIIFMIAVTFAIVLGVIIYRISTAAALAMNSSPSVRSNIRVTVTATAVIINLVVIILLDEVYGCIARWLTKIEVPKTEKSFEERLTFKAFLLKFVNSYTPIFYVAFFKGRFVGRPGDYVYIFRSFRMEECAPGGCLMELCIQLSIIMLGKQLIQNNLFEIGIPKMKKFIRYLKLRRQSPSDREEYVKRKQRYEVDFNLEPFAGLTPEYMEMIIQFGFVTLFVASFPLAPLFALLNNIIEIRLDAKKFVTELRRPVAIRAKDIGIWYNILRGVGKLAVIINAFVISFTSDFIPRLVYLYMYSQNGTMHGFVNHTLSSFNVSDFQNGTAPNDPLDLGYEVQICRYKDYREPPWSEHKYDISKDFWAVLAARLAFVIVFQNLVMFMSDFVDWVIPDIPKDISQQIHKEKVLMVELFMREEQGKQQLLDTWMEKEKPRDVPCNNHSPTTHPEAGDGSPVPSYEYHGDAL
The data set is described as follows: Inhibition of TMEM16A in CD1 mouse ileum assessed as reduction in intestinal smooth muscle contraction. The method, boiled down: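 Ileal segments of ~2 cm from adult CD1 mice killed by avertin overdose (200 mg/kg), ends tied, mounted on a force transducer. […] Stabilised 60 min at 0.5 g resting tension with changes every 15 min. Compound added to the bath; spontaneous isometric contractions recorded; three separate experiments.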

Data set [3] deals with T2, Anoctamin-1 (Homo sapiens) (UniProt Q5XXA6).
T2 sequence (whole entry): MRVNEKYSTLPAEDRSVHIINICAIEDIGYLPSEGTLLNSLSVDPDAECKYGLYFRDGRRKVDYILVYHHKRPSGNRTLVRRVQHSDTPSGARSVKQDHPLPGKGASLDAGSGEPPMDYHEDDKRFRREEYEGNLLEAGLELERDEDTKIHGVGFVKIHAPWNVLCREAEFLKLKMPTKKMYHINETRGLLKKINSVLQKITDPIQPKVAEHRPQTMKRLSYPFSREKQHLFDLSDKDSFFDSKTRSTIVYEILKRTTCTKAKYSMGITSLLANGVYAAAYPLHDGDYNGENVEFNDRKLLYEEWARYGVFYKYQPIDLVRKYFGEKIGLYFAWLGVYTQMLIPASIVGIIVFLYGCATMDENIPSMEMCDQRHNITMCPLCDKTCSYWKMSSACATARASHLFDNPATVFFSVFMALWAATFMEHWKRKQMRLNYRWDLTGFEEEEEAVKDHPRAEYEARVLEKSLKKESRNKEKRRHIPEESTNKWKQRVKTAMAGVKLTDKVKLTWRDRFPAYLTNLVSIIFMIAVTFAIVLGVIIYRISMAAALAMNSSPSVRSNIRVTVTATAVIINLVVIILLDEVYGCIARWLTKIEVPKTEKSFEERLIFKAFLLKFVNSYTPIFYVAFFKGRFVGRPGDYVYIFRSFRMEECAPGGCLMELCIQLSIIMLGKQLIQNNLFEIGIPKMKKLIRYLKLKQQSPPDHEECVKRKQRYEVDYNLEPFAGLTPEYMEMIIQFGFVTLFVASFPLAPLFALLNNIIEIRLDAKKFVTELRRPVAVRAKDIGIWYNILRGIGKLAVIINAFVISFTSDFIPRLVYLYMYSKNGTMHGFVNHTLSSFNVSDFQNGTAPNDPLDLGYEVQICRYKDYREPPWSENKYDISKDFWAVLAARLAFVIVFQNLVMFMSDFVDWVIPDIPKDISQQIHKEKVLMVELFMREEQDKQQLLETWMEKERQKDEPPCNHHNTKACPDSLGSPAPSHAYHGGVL
Conditions: 1 uM.

The target in data set [4] is T2, Anoctamin-1 (Homo sapiens). Conditions: 250 nM.
The target in data set [5] is T2, Anoctamin-1 (Homo sapiens). Conditions: 1 uM. The source holds these as a separate data set.
A short description of data set [6]: Metabolic stability in rat liver microsomes assessed as compound remaining in presence of NADPH at 10 uM after 180 mins by LC/MS analysis. The data set is classed as ADME, microsome. Conditions: read-out: Stability. The method, boiled down:
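10 μM compound shaken at 37 °C with rat liver microsomes (1 mg protein/mL) in 100 mM potassium phosphate buffer with 1 mM NADPH, sampled at 2–180 min. Quenched on ice with ice-cold ethyl acetate, centrifuged, supernatant dried and redissolved. Parent compound quantified by C₁₈ reverse-phase LC/MS (5–95% acetonitrile gradient); mean ± SEM, n=3.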
(Microsomes from liver hold many membrane-bound enzymes, among them those of drug oxidation.)

Data set [7] addresses T2, Anoctamin-1 (Homo sapiens). Conditions: 1 uM. The source holds these as a separate data set.
The nature of data set [8]: Stability of compound in aqueous solution at 100 uM after 1 day by ESI-LCMS analysis. Conditions: read-out: Stability. The data set is classed as physicochemical. In outline: as §1
Data set [9] in a line: Kinetic aqueous solubility of compound in PBS by titration method. The data set is classed as physicochemical. Conditions: buffer. In outline:
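Increasing quantities of a 30 mM DMSO stock added to 2 mL aliquots of PBS. Kinetic solubility taken from the titration point.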

The target of data set [10] is Cystic fibrosis transmembrane conductance regulator (Homo sapiens) (UniProt P13569). The data set is described as follows: Inhibition of human wild type CFTR expressed in FRT cells co-expressing halide sensitive YFP-H148Q assessed as reduction in forskolin induced cAMP activated chloride conductance by measuring decrease in iodide influx after 15 mins by fluorescence assay. The data set is classed as cell-based. In outline:
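FRT cells co-expressing YFP and wild-type CFTR, washed with PBS. Incubated 15 min with compound in PBS containing 20 μM forskolin. Plate reader baseline 2 s, then 12 s after rapid addition of I⁻-containing solution; initial I⁻ influx rate computed.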

Data set [11] is described as follows: Stability of compound in DMSO. The data set is classed as physicochemical.
Data set [12] has as its target T2, Anoctamin-1 (Homo sapiens). Conditions: 250 nM. This is another data set of the same source.
Data set [13] is described as follows: Cytotoxicity against human HT-29 cells assessed as cell survival at 5 uM after 8 hrs by alamar blue assay relative to control. The data set is classed as cell-based. Conditions: read-out: Survival. In outline:
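Cells cultured overnight, then exposed to compound at 5 μM for 8 h. Viability read by Alamar Blue per kit instructions. Table reports n=3.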
On the technique in general: Alamar Blue is a resazurin reagent that responds to reducing activity.

Cystic fibrosis transmembrane conductance regulator (Homo sapiens), sequence (P13569 whole entry, looked up): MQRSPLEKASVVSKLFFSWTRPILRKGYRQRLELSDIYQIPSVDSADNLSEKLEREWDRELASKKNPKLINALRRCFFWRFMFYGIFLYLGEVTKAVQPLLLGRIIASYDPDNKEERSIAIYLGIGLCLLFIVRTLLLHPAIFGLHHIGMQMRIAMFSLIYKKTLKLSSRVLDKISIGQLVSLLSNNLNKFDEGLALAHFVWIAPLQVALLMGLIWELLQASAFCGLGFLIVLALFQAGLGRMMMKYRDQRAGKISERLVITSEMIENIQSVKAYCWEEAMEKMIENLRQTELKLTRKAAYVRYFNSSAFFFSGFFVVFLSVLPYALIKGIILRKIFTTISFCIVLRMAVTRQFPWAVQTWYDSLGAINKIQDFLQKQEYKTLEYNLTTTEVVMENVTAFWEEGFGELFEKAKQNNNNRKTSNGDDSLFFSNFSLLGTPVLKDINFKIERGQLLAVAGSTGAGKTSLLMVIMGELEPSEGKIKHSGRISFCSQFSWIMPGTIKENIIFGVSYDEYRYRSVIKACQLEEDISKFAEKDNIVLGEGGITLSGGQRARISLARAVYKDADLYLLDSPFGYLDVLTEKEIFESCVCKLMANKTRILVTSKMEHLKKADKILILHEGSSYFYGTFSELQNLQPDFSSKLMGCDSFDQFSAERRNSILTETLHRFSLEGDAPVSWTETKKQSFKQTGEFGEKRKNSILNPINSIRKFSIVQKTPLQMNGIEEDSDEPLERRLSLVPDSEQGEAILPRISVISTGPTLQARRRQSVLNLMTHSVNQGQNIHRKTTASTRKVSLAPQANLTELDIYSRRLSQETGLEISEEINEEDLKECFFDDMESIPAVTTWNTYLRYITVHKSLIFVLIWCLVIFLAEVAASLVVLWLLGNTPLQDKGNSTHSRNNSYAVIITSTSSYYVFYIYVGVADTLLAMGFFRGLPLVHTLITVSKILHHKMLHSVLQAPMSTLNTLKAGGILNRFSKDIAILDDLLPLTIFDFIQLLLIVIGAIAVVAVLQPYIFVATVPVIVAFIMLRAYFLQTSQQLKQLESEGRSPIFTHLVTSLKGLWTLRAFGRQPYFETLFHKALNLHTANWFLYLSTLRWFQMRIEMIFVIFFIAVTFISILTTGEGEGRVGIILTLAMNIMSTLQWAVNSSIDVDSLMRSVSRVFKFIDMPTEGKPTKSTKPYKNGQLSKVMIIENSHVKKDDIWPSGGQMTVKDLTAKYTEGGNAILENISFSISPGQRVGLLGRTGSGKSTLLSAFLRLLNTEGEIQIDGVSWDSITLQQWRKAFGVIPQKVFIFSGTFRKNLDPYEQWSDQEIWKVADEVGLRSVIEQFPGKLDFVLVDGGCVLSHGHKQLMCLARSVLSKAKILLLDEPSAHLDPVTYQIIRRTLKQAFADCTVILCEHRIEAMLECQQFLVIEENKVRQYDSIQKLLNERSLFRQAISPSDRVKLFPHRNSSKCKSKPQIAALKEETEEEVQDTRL

As to `Cc1ccccc1NC(=O)c1c(NC(=O)C(F)(F)Br)sc2c1CCCCC2`, the remaining at 48 h, 100 µM in [1] was determined as 30%. In addition, the inhibition entry in data set [2] was “Dose-dependent effect”. Further, the inhibition entry in data set [3], in data set [4], in data set [5] and in data set [7] was “Active” each time. For the same compound, the remaining at 3 h, 10 µM in [6] stood at 30%. Besides, the remaining at 24 h, 100 µM in data set [8] amounted to 72%. The compound further returned a Kinetic_solubility in data set [9] of 40 µg/mL. For the same compound, the inhibition entry in data set [10] and in data set [12] was “inactive” each time. This compound also showed a Stability in data set [11] greater than 6 months. The viability at 8 h, 5 µM in [13] was determined as 97%.
